Tests used:
[1] = system: A549; assay: Permeability in human A549 cells assessed as relative fluorescence intensity at 10 uM incubated for 8 hrs at 37 degC in presence of serum free medium by spectrofluorometry; format: ADME, cell-based; details: a549, 8 h
Summary of the method: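 A549 cells exposed to TAMRA-labeled oligonucleotides (in 10 mM Tris–HCl, 1 mM EDTA, pH 8) without transfection reagent; after incubation, PBS wash, lysis and lysate fluorescence read on a spectrofluorometer; n = 4.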

[2] = Stability in 28% NH3 aq, 55 degC incubated for 8 hrs assessed as compound degradation in to PDE dimer d(TpT) by reversed-phase HPLC method; format: physicochemical
Summary of the method: (§1)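 Untreated and treated dimers compared by reversed-phase HPLC on a C18 column, eluted with a linear 5–25% acetonitrile gradient over 20 min in 50 mM triethylammonium acetate, pH 7.0.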

[3] = Stability in 28% NH3 aq, incubated for 2 hrs at room temperature assessed as compound degradation by reversed-phase HPLC method; format: physicochemical; summary of the method: as §1
[4] = Stability assessed as snake venom phosphodiesterase-mediated compound degradation at 5 nmol incubated for 180 mins by reversed-phase HPLC method; format: ADME; details: serpentes, 3 h
Summary of the method: (§2)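 Dimers incubated with snake venom phosphodiesterase or in 10% fetal bovine serum, then reactions analysed by reversed-phase HPLC; peak areas of intact dimer used to give the fraction of intact dimer over time.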

[5] = system: Serum; assay: Stability in 10% FBS assessed as compound degradation at 5 nmol incubated for 180 mins by reversed-phase HPLC method; format: ADME, cell-free, Bos taurus; details: cattle, 3 h; summary of the method: as §2
[6] = Solubility in water; format: physicochemical; details: buffer

Cc1cn([C@H]2C[C@H](OP(=O)(O)OC[C@H]3O[C@@H](n4cc(C)c(=O)[nH]c4=O)C[C@@H]3OP(=O)(O)OC[C@H]3O[C@@H](n4cc(C)c(=O)[nH]c4=O)C[C@@H]3OP(=O)(O)OC[C@H]3O[C@@H](n4cc(C)c(=O)[nH]c4=O)C[C@@H]3OP(=O)(O)OC[C@H]3O[C@@H](n4cc(C)c(=O)[nH]c4=O)C[C@@H]3OP(=O)(O)OC[C@H]3O[C@@H](n4cc(C)c(=O)[nH]c4=O)C[C@@H]3OP(=O)(O)OC[C@H]3O[C@@H](n4cc(C)c(=O)[nH]c4=O)C[C@@H]3OP(=O)(O)OC[C@H]3O[C@@H](n4cc(C)c(=O)[nH]c4=O)C[C@@H]3OP(=O)(O)OC[C@H]3O[C@@H](n4cc(C)c(=O)[nH]c4=O)C[C@@H]3OP(=O)(O)OC[C@H]3O[C@@H](n4cc(C)c(=O)[nH]c4=O)C[C@@H]3OP(=O)(O)OCCC(O)COCCCNC(=O)c3ccc(C(=O)O)c(C4=C5C=CC(=[N+](C)C)C=C5OC5C=C(N(C)C)C=CC45)c3)[C@@H](COP(=O)(O)OCCCCNCCCNCCCCNCCCNCCCCO)O2)c(=O)[nH]c1=O (stereo partly drawn)
Flu intensity [1]: 5.45

Cc1cn([C@H]2C[C@H](OP(=O)(O)OC[C@H]3O[C@@H](n4cc(C)c(=O)[nH]c4=O)C[C@@H]3OP(=O)(O)OC[C@H]3O[C@@H](n4cc(C)c(=O)[nH]c4=O)C[C@@H]3OP(=O)(O)OC[C@H]3O[C@@H](n4cc(C)c(=O)[nH]c4=O)C[C@@H]3OP(=O)(O)OC[C@H]3O[C@@H](n4cc(C)c(=O)[nH]c4=O)C[C@@H]3OP(=O)(O)OC[C@H]3O[C@@H](n4cc(C)c(=O)[nH]c4=O)C[C@@H]3OP(=O)(O)OC[C@H]3O[C@@H](n4cc(C)c(=O)[nH]c4=O)C[C@@H]3OP(=O)(O)OC[C@H]3O[C@@H](n4cc(C)c(=O)[nH]c4=O)C[C@@H]3OP(=O)(O)OC[C@H]3O[C@@H](n4cc(C)c(=O)[nH]c4=O)C[C@@H]3OP(=O)(O)OC[C@H]3O[C@@H](n4cc(C)c(=O)[nH]c4=O)C[C@@H]3OP(=O)(O)OCCC(O)COCCCNC(=O)c3ccc(C(=O)O)c(C4=C5C=CC(=[N+](C)C)C=C5OC5C=C(N(C)C)C=CC45)c3)[C@@H](COP(=O)(O)O)O2)c(=O)[nH]c1=O (stereo partly drawn)
Flu intensity [1]: 1

COP(=O)(OC[C@H]1O[C@@H](n2cc(C)c(=O)[nH]c2=O)C[C@@H]1O)O[C@H]1C[C@H](n2cc(C)c(=O)[nH]c2=O)O[C@@H]1CO (stereo partly drawn)
Stability [2]: Unstable
Stability [3]: Unstable

Cc1cn([C@H]2C[C@H](OP(=O)(O)OC[C@H]3O[C@@H](n4cc(C)c(=O)[nH]c4=O)C[C@@H]3O)[C@@H](CO)O2)c(=O)[nH]c1=O
Stability [4]: Unstable
Stability [5]: Unstable

CCOP(=O)(OC[C@H]1O[C@@H](n2cc(C)c(=O)[nH]c2=O)C[C@@H]1O)O[C@H]1C[C@H](n2cc(C)c(=O)[nH]c2=O)O[C@@H]1CO (stereo partly drawn)
Stability [4]: Stable
Stability [5]: Stable
Stability [2]: Stable
Stability [3]: Stable

CCOP(=O)(OC[C@H]1O[C@@H](n2cc(C)c(=O)[nH]c2=O)C[C@@H]1OP(=O)(OCC)OC[C@H]1O[C@@H](n2cc(C)c(=O)[nH]c2=O)C[C@@H]1OP(=O)(OCC)OC[C@H]1O[C@@H](n2cc(C)c(=O)[nH]c2=O)C[C@@H]1OP(=O)(OCC)OC[C@H]1O[C@@H](n2cc(C)c(=O)[nH]c2=O)C[C@@H]1OP(=O)(OCC)OC[C@H]1O[C@@H](n2cc(C)c(=O)[nH]c2=O)C[C@@H]1OP(=O)(OCC)OC[C@H]1O[C@@H](n2cc(C)c(=O)[nH]c2=O)C[C@@H]1OP(=O)(OCC)OC[C@H]1O[C@@H](n2cc(C)c(=O)[nH]c2=O)C[C@@H]1OP(=O)(OCC)OC[C@H]1O[C@@H](n2cc(C)c(=O)[nH]c2=O)C[C@@H]1OP(=O)(OCC)OC[C@H]1O[C@@H](n2cc(C)c(=O)[nH]c2=O)C[C@@H]1OP(=O)(O)OCCC(O)COCCCNC(=O)c1ccc(C(=O)O)c(C2=C3C=CC(=[N+](C)C)C=C3OC3C=C(N(C)C)C=CC23)c1)O[C@H]1C[C@H](n2cc(C)c(=O)[nH]c2=O)O[C@@H]1COP(=O)(O)OCCCCNCCCNCCCCNCCCNCCCCO (stereo partly drawn)
Flu intensity [1]: 33.1
solubility [6]: soluble

CCOP(=O)(OC[C@H]1O[C@@H](n2cc(C)c(=O)[nH]c2=O)C[C@@H]1OP(=O)(OCC)OC[C@H]1O[C@@H](n2cc(C)c(=O)[nH]c2=O)C[C@@H]1OP(=O)(OCC)OC[C@H]1O[C@@H](n2cc(C)c(=O)[nH]c2=O)C[C@@H]1OP(=O)(OCC)OC[C@H]1O[C@@H](n2cc(C)c(=O)[nH]c2=O)C[C@@H]1OP(=O)(OCC)OC[C@H]1O[C@@H](n2cc(C)c(=O)[nH]c2=O)C[C@@H]1OP(=O)(OCC)OC[C@H]1O[C@@H](n2cc(C)c(=O)[nH]c2=O)C[C@@H]1OP(=O)(OCC)OC[C@H]1O[C@@H](n2cc(C)c(=O)[nH]c2=O)C[C@@H]1OP(=O)(OCC)OC[C@H]1O[C@@H](n2cc(C)c(=O)[nH]c2=O)C[C@@H]1OP(=O)(OCC)OC[C@H]1O[C@@H](n2cc(C)c(=O)[nH]c2=O)C[C@@H]1OP(=O)(O)OCCC(O)COCCCNC(=O)c1ccc(C(=O)O)c(C2=C3C=CC(=[N+](C)C)C=C3OC3C=C(N(C)C)C=CC23)c1)O[C@H]1C[C@H](n2cc(C)c(=O)[nH]c2=O)O[C@@H]1COP(=O)(O)O (stereo partly drawn)
Flu intensity [1]: 16

Reference: ChEMBL document CHEMBL3608243, “Synthesis of novel cationic spermine-conjugated phosphotriester oligonucleotide for improvement of cell membrane permeability” (Bioorg Med Chem Lett, 2015)
